From ChEMBL document CHEMBL4513216, “Probing the Open Global Health Chemical Diversity Library for Multistage-Active Starting Points for Next-Generation Antimalarials” (ACS Infect Dis, 2020) come the findings set out here.

This data set is described as follows: Toxicity liver stage against HepG2, at 10uM. Type of data set: cell-based. Set-up: test concentration 10 uM, cell line HepG2-A16-CD81EGFP. The settings on record: human, HepG2-A16-CD81EGFP cells; read-out: INHIBITION
Put shortly: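 Uninfected HepG2-A16-CD81EGFP cells, 3 × 10^3 per well, 1536-well, plated on prespotted compound at 10 μM final, parasite-free screening media added to match infected plates; puromycin 10 μM positive, DMSO 0.5% negative; run in parallel with 48 h PbLuc assay at 37 °C, 5% CO2; viability by CellTiter-Glo luminescence, normalized to controls.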
Regarding `O=C(NC[C@H]1Cn2c(-c3ccccc3)cnc2CO1)C1CC1`, the cytotoxicity at 10 µM is -3.01%.
For `CC(C)NC(=O)[C@@H]1Cc2[nH]cnc2CN1CCCc1ccccc1`, the cytotoxicity at 10 µM was 10.1%.
For `O[C@@H]1C[C@@H](c2nc(-c3cccnc3)no2)N(C2CCOCC2)C1` the value was -4.03%.
`CC(=O)N1N=C(Cc2ccccc2)OC1C(=O)NCC(=O)OC(C)(C)C` (centres undefined): the cytotoxicity at 10 µM was 0.15%.
With `COc1cccc(-c2nc(C)c(C(=O)N[C@@H](CCSC)C(=O)O)s2)c1`, the cytotoxicity at 10 µM is -1.64%.
With `COc1cc(OC)c(C2CC(=O)Oc3cc(C)[nH]c(=O)c32)c(OC)c1` (centres undefined), the cytotoxicity at 10 µM is -6.24%.
`Cc1nnsc1-c1nnc2sc(C(C)C)nn12`: the cytotoxicity at 10 µM was -9.74%.
For `CSCC(C)(O)CNS(=O)(=O)c1ccc(F)cc1` (centres undefined) the value was -8.06%; for `Cc1cccc(OC2CCN(C(=O)c3ccc4c(c3)OCO4)CC2)n1`, -5.51%; for `COc1cc(N2CC3(CCN(c4ncccn4)C3)C2)ncn1`, 9.79%.
As for `CCS(=O)(=O)N1C[C@@H]2COC[C@@H](Cc3nc(C)no3)[C@@H]2C1`, the cytotoxicity at 10 µM worked out at 9.04%.
For `CN(C)Cc1nn(C)c2c1CN(C(=O)Nc1ccc(F)cc1)C2` the value was 6.04%; for `COCCC1COC2(CCN(C(=O)C3CCC3)CC2)C1` (centres undefined), 8.25%; for `O=C(c1ccc[nH]1)N1CCCC2(CCCN2Cc2cccnc2)C1` (centres undefined), 3.83%.
For `O=C(C1CC1)N1CC[C@H]2[C@@H]1CCC(=O)N2c1ccccc1` the value was 10.8%; for `Cc1cccc(NC(=O)N2CCC3(CC(=O)N(c4ccsc4)C3)C2)c1` (centres undefined), 6.47%.
The figure for `CSCCC(CO)NC(=O)c1ccc2[nH]/c(=N\S(C)(=O)=O)sc2c1` (centres undefined) is -6.96%; for `O=C(Cn1nc(N2CCOCC2)ccc1=O)Nc1nccs1` it is -1.47%; for `Fc1cnc(N2CCO[C@H]3CN(CC4CCC4)C[C@H]32)nc1` it is -8.71%.
On to `CNc1nc(C2CCCN(C(=O)C(C)C)C2)nc2c1CN(C)CC2` (centres undefined), for which the cytotoxicity at 10 µM was -16.3%.
Turning to `CC1(C(=O)NC2CCCC2)CN(c2cnccn2)CCO1` (centres undefined), the cytotoxicity at 10 µM is -33.9%.
On to `CC(=O)N1CCN(CCOc2ccc(F)cc2)CC(C(N)=O)C1` (centres undefined), for which the cytotoxicity at 10 µM was -38.9%.
For the compound `CNC(=O)c1ccc(C2CCCN(C(=O)c3sc(C)nc3C)C2)nc1` (centres undefined), the cytotoxicity at 10 µM is -36.5%.
For `CCN1CCC(c2cncc(N(C)C)n2)CC1` the value was 5.12%; for `Cc1ncccc1C(=O)Nc1cccc(C[S+](C)[O-])c1C` (centres undefined), 4.08%; for `CCOCCS(=O)(=O)c1nnc(NCCOC)s1`, -7.18%.
The figure for `CC(C)c1nn(C)cc1CNCc1cccc(N(C)C)c1` is -0.509%; for `CC(C)c1nnc(CN2CCCC2C(=O)OCc2ccccc2)o1` (centres undefined) it is 2.78%.
The figure for `CCc1cc(NCCCNS(C)(=O)=O)nc(-c2ccccn2)n1` is 1.8%.
Regarding `COc1ccccc1CC1CCCN(CCN2CCOC2=O)C1` (centres undefined), the cytotoxicity at 10 µM is 6.93%.
The figure for `Cc1ccc(NC(=O)N2CCN(C(=O)CC3CCCC3)CC2)s1` is 4.36%; for `Clc1cccc(N2CCC(NCc3cc[nH]n3)C2)c1` (centres undefined) it is 4.01%; for `Cc1oc(NC(=O)C(C)N2CCN(C(=O)C3CC3)CC2)c(C#N)c1C` (centres undefined) it is -18.6%.
For the compound `O=C(Nc1nncs1)N1CCC(CCc2ccc(O)cc2)CC1`, the cytotoxicity at 10 µM is 6.81%.
Take `Cc1cc(C)n(CC2CCCCN2CC(=O)Nc2ccncc2)n1` (centres undefined): the cytotoxicity at 10 µM was 8.69%.
For `CC(C)NC(=O)NCCCc1cccc(F)c1` the value was -0.0328%; for `CNC(=O)CN(C)C(=O)Cc1csc(C(C)C)n1`, -5.07%; for `CSCCN(C)C(=O)C1(c2ccc(F)cc2F)CCOCC1`, 0.53%.
`OC[C@@H](O)CN(CCC(F)(F)F)c1ncc(Br)cn1`: the cytotoxicity at 10 µM was -8.72%.
`Cc1cc(NC(=O)Cn2nc(C)c(C#N)c2N)ccc1Br`: the cytotoxicity at 10 µM was -6.58%.
`CCc1sc(-c2nnc(CNCCn3cccn3)o2)cc1C`: the cytotoxicity at 10 µM came to 5.05%.
With `CCc1ccc(C(=O)O)cc1S(=O)(=O)Nc1c(C)ccn(C)c1=O`, the cytotoxicity at 10 µM was 4.28%.
The figure for `Cc1nc(O)ccc1C(=O)NCc1ncccc1F` is 7.97%.
For `CCCNC(=O)c1cccc(CNCc2csc(CC)n2)c1` the value was -10.7%; for `CC(=O)c1ccc(S(=O)(=O)N2CCC(c3n[nH]c(C)n3)CC2)cc1`, -5.24%.
Regarding `CC1CCN(CC(O)CN2CCn3c(nnc3C3CC3)C2)CC1` (centres undefined), the cytotoxicity at 10 µM is -2.22%.
Consider `N#Cc1ccnc(N2CCN(CC(O)c3cccc(F)c3)CC2)c1` (centres undefined), for which the cytotoxicity at 10 µM is 3.15%.
For the compound `Cc1cccc(CN2CC[C@H]3OCC[C@@]3(C(=O)N3CCOCC3)C2)n1`, the cytotoxicity at 10 µM was -1.49%.
For `Cn1cc(N2C(=O)C[C@@H]3[C@@H]2CCN3C(=O)c2ccco2)cn1` the value was -107%; for `CCn1c2c(ccc1=O)CC(NCc1cnn(C)c1)CC2` (centres undefined), -102%.
Consider `CC(=O)N1CCC2(CC1)CCN(C(=O)c1ccc(F)c(C(F)(F)F)c1)C2`, for which the cytotoxicity at 10 µM was -80%.
Regarding `CC(C)c1nccc([C@@H]2C[C@@H]3CCN(Cc4ccco4)C[C@H]3O2)n1`, the cytotoxicity at 10 µM amounted to 1.1%.
The figure for `Cc1ccc(-c2cnnc(N3CCCC3c3nccs3)n2)o1` (centres undefined) is 3.04%.
As for `Cc1noc(C)c1CN1CCCCC1CCc1ccc(O)cc1` (centres undefined), the cytotoxicity at 10 µM was -2.06%.
For `COc1cc(F)c(C(=O)NCc2ccon2)c(F)c1` the value was 2.13%.
The figure for `Cc1cc(C(=O)N2CCN[C@H](C)C2)c2ccc(F)cc2n1` is 13.7%; for `Cc1cc(C)nc(NC(C)Cc2cnccn2)n1` (centres undefined) it is 1.54%; for `COc1ccccc1C(C(=O)O)N1CCCN(C2CCCC2)CC1` (centres undefined) it is -9.12%.
Regarding `Cc1cc2nc(C(C)C)cc(N3CCN(c4ccc(O)cc4)CC3)n2n1`, the cytotoxicity at 10 µM was 10.8%.
As to `O=C(NCCc1nc(-c2cccnc2)no1)c1ccc(C2CCCO2)s1` (centres undefined), the cytotoxicity at 10 µM was found to be 11.2%.
For `CC(=O)N1CCN(C(=O)Nc2ccc(Cl)cc2)[C@H]2CS(=O)(=O)C[C@H]21` the value was 6.55%; for `COc1cccn(C(C)C(=O)NC2CCCC2)c1=O` (centres undefined), 5.32%.
Take `Cc1ccsc1[C@@H]1CCN(C(=O)Cn2cc3ccccc3n2)C[C@H]1O`: the cytotoxicity at 10 µM was -1.96%.
Turning to `CCn1c(C2CCCN(Cc3cc(OC)cc(OC)c3)C2)nn(C)c1=O` (centres undefined), the cytotoxicity at 10 µM came to 0.0264%.
As to `CN(C)S(=O)(=O)N1CC[C@]2(O)CCN(c3nccs3)C[C@@H]2C1`, the cytotoxicity at 10 µM was -13%.
The figure for `CN1CCC(N(CCc2ccccc2)C(=O)c2ccc(C#N)nc2)CC1` is -3.33%.
For `COc1cccc(OCC(=O)NCc2ccc3[nH]c(=O)[nH]c3c2)c1` the value was 2.59%; for `CC(C)C(NC(=O)c1ccc(=O)[nH]c1)c1nnc2n1CCNCC2` (centres undefined), -1.86%.
For `O=C(Cc1ccc(O)c(Cl)c1)N1CCN(CC2CC2)[C@@H]2CS(=O)(=O)C[C@@H]21` the value was 5.84%; for `O=C(Nc1nncs1)NC1CCN(Cc2ccccc2)C1` (centres undefined), -0.397%.
On to `COc1c(CNC2CCN(c3ncccn3)CC2)c(C(C)C)nn1C`, for which the cytotoxicity at 10 µM is -4.81%.
The figure for `CCCC(C)C(=O)N1CCC(n2cccc2C(=O)OC)CC1` (centres undefined) is -10%.
In the case of `Nc1nc(Nc2ccccc2)cc(N2CCNCC2)n1`, the cytotoxicity at 10 µM was determined as 1.23%.
For `CCOCc1nn(CC2CC2)c2c1CN(Cc1ccco1)CC2` the value was 2.7%; for `CC(=O)N1CCOCC2(CN(Cc3ccccn3)CCO2)C1` (centres undefined), -3.28%; for `CO[C@H]1CCN(Cc2c(C)noc2C)[C@@H]2CN(Cc3ccncc3)C[C@H]12`, 5.59%.
Turning to `O=C(c1ccncc1)N1CC[C@@H]2[C@@H](CC1)OCCN2c1cccnc1`, the cytotoxicity at 10 µM came out at 8.25%.
With `c1cc(CN2CCC(c3ccc4c(c3)OCO4)CC2)ccn1`, the cytotoxicity at 10 µM was -5.21%.
For `O=C(Nc1cnccn1)[C@@H]1CCO[C@@H]2CCN(Cc3ccsc3)C[C@@H]21` the value was -77.1%; for `c1ccc(CN2CCc3ncnc(-c4ccoc4)c3CC2)nc1`, -79%; for `NC(=O)c1nc2c(s1)CCN(Cc1ccccc1)CC2`, 9.61%.
For `O=C(c1cscn1)N1CC[C@@H]2[C@@H]1CCN2C1CCOC1` (some centres undefined) the value was 4.19%; for `CCOC(=O)c1n[nH]cc1-c1cncn1CCn1nc(C)c(C)c1C`, -35.3%.
On to `O=C(NCc1cnc2n1CCN(Cc1cccs1)C2)c1ccno1`, for which the cytotoxicity at 10 µM is -110%.
For `N#Cc1cccc(C(=O)N2CC[C@H]3[C@H]2CCN3CC2CC2)c1` the value was 3.03%; for `c1cncc(CN2C[C@H]3CCC[C@@H](CNc4cnccn4)[C@H]3C2)c1`, -2.1%; for `O=C(CCn1c(C(F)(F)F)cc2cccnc21)N1CCCC1`, -21.5%.
The figure for `CC(C)CN1CCS(=O)(=O)[C@@H]2CCN(S(=O)(=O)C3CC3)CC[C@@H]21` is 7.8%; for `CN(C)[C@H]1COC[C@@H]2CN(Cc3ccc4c(c3)OCO4)C[C@@H]21` it is 4.2%; for `CC(C)N(C)Cc1cncc2c1CCN(CC(=O)N(C)C)C2` it is -100%.
The figure for `CS(=O)(=O)NC1CC2(CCN(CCF)CC2)Oc2ccccc21` (centres undefined) is -2.68%; for `c1cnc(NCc2cncc3c2CCN(Cc2cccnc2)C3)nc1` it is -68.5%; for `O=S(=O)(C1CC1)N1CCc2ncnc(-c3ccncc3)c2CC1` it is -3.27%.
For the compound `C=c1ncsc1=C1NC(c2cccc(CN3CCOCC3)c2)=NO1`, the cytotoxicity at 10 µM was -11.3%.
